Common to all, as to assay type: functional
Assay [1] concerns Nucleic Acid. As to the kind of experiment: Percent inhibition of DNA synthesis ([Me-3H] thymidine incorporation) at 50 uM concentration. The essentials:
(§1)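 Balb/c 3T3 cells were grown to confluence in Eagle's MEM with 10% fetal calf serum. They were synchronized in serum-free medium containing 10% spent medium, then stimulated with fresh medium plus 10% FCS, with or without oligonucleotide at a final 5 or 50 μM. At set intervals, duplicate cultures were pulsed 1 h with [3H]thymidine (40 Ci/mmol) and TCA-insoluble cpm counted. % inhibition = 100[1 − treated/control], using cpm summed over the control peak DNA-synthesis period (e.g. 15–16, 17–18, 19–20 h).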
On the technique in general: Dividing cells build labelled thymidine or BrdU into new DNA.

A short description of assay [2]: Percent inhibition of protein synthesis ([35S]methionine incorporation) at 50 uM concentration. The essentials: (§2)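 Confluent Balb/c 3T3 cells were synchronized in methionine-free, serum-free medium containing 10% spent medium. They were then stimulated with fresh methionine-free medium plus 10% fetal calf serum, with or without oligonucleotide at a final 5 or 50 μM. At set intervals, duplicate cultures were pulse-labeled 1 h with [35S]methionine (147 mCi/mmol) and TCA-insoluble cpm measured. % inhibition = 100[1 − treated cpm/untreated cpm].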

Assay [3] has as its system Nucleic Acid. Description: Percent inhibition of DNA synthesis ([Me-3H] thymidine incorporation) at 5 uM concentration. The essentials: as §1
Assay [4] can be described thus: Percent inhibition of protein synthesis ([35S]methionine incorporation) at 5 uM concentration. The essentials: as §2

Experimental findings from ChEMBL document CHEMBL1122405, “Structure--activity relationships for and potentiation of the antimitogenic activity of 2-5A core derived from 2-5A, a mediator of interferon action” (J Med Chem, 1983) are described below.

On to `Nc1ncnc2c1ncn2[C@@H]1O[C@H](COP(=O)(O)O[C@@H]2[C@H](O)[C@@H](COP(=O)(O)O[C@@H]3[C@H](O)[C@@H](COP(=O)(O)OP(=O)(O)OP(=O)(O)O)O[C@H]3n3cnc4c(N)ncnc43)O[C@H]2n2cnc3c(N)ncnc32)[C@@H](O)[C@H]1O`, for which the inhibition in the assay on Nucleic Acid [1] was determined as 27%; in assay [2], 21%; in the assay on Nucleic Acid [3], 11%; in assay [4], 11%.
In the case of `Nc1ncnc2c1ncn2[C@@H]1O[C@H](COP(=O)(O)O[C@@H]2[C@H](O)[C@@H](COP(=O)(O)O[C@@H]3[C@H](O)[C@@H](COP(=O)(O)O)O[C@H]3n3cnc4c(N)ncnc43)O[C@H]2n2cnc3c(N)ncnc32)[C@@H](O)[C@H]1O`, the inhibition in the assay with Nucleic Acid [1] is 54%; in assay [2], 33%; in the assay with Nucleic Acid [3] it was 15%; in assay [4] it was 0%.
Consider `Nc1ncnc2c1ncn2[C@@H]1O[C@H](COP(=O)(O)O[C@@H]2[C@H](O)[C@@H](COP(=O)(O)O[C@@H]3[C@H](O)[C@@H](CO)O[C@H]3n3cnc4c(N)ncnc43)O[C@H]2n2cnc3c(N)ncnc32)[C@@H](O)[C@H]1O`, for which the inhibition with Nucleic Acid [1] came to 48%; in assay [2], 14%; in the assay with Nucleic Acid [3], 14%; in assay [4], 0%.

Usually inhibition stands for the share of the control response that was lost under treatment.
